Assay results collected from several papers.
Compare with care: the assays were run in different laboratories.
Target: Interleukin-1 receptor-associated kinase 1 (IRAK1, Homo sapiens, UniProt P51617)

With `CCOC(=O)c1cc2cc(-c3cc(C(=O)NCc4ccc(C(=O)O)cc4)nn3C)ccc2[nH]1` the remaining binding was 85% (cell-free assay; competition with immobilised ligand; 0.1 µM).
`Cc1ccc(NC(=O)c2ccc(C)c(C(F)(F)F)c2)cc1C#Cc1nn(C2CCC(O)CC2)c2ncnc(N)c12` (stereo not drawn) gave a remaining signal of 30% (cell-free assay; 10 µM).
The remaining signal of `O=C1Nc2ccc(Cl)cc2C1=Cc1cc(Cl)c(O)c(Cl)c1` is reported as 95.4% (cell-free assay; 0.5 µM).
`CCCS(=O)(=O)Nc1ccc(F)c(C(=O)c2c[nH]c3ncc(-c4ccc(Cl)cc4)cc23)c1F` gave an inhibition of under 10% (enzyme activity; inhibitor; 1 µM).
`CNC(=O)Nc1ccc2c(c1)CC[C@@]21OC(=O)N(CC(=O)N(Cc2ccc(F)cc2)[C@@H](C)C(F)(F)F)C1=O` gave a remaining binding of 71% (cell-free assay; competition with immobilised ligand; 1 µM).
The activity vs control of `Cc1ccc(C(=O)NCc2ccsc2)cc1C#Cc1cn(C(C)C)c2ncnc(N)c12` is reported as 86% (enzyme activity; inhibitor; 1 µM).
`O=C(Nc1cnn(-c2csc(C(=O)NC3COC3)c2)c1)Nc1c(F)cccc1Cl` gave a remaining activity of 107% (enzyme activity; inhibitor; 5 µM).
With `COc1cc(-c2cc(-c3ccc(N4CCNCC4)cc3)cnc2C)cc(OC)c1OC` the inhibition was 1% (enzyme activity; inhibitor; 1 µM).
`NS(=O)(=O)c1cc(NC(=O)C2(c3ccccc3Cl)CC2)ccc1Oc1cccc(Cl)c1` has a remaining binding of 79% (cell-free assay; competition with immobilised ligand; 1 µM).
For `FC(F)(F)Oc1cccc(-c2cnc3ccc(-c4ccncc4)nn23)c1`, the activity vs control was 52% (enzyme activity; inhibitor; radiometric; 1 µM).
`COc1cc(/C=C/C(=O)CC(=O)/C=C/c2ccc(O)c(OC)c2)ccc1O` has an activity vs control of 97% (enzyme activity; inhibitor; 1 µM).
For `CCN(CC)CCNC(=O)c1c(C)[nH]c(/C=C2\C(=O)Nc3ccc(F)cc32)c1C`, the inhibition was 86% (enzyme activity; inhibitor; 10 µM).
For `COc1cc(Nc2cnc(C#N)c(O[C@H](C)CN(C)C)n2)ncc1-c1cnn(C)c1`, the remaining activity was 9% (enzyme activity; inhibitor; radiometric; 10 µM).
For `CC(C)(C)c1nc2c(s1)c1nc(N)ncc1c1ccc(NS(=O)(=O)c3c(F)cccc3F)c(F)c12`, the remaining activity was 90% (enzyme activity; inhibitor; radiometric; 1 µM).
With `Cc1cc(NC(=O)c2cccc3cc(-c4cccc5[nH]nc(N)c45)ccc23)ccc1F` the activity vs control was 100% (enzyme activity; inhibitor; 0.1 µM).
The remaining activity of `COc1cc(Cl)c(C(=O)N[C@@H](CN[C@H]2CC[C@@H](N)CC2)Cc2ccc(C#N)cc2)cc1-c1ccc(CN[C@H](C)c2ccc(C)cc2)o1` is reported as 97% (enzyme activity; inhibitor; 1 µM).
`N#CCCc1ccc2c(c1)-c1[nH]c3ccc([N+](=O)[O-])cc3c1CC(=O)N2` gave a remaining signal of 74.9% (cell-free assay; 0.5 µM).
With `CNC(=O)c1cc(Oc2ccc(NC(=O)Nc3ccc(Cl)c(C(F)(F)F)c3)cc2)ccn1` the inhibition was 60% (enzyme activity; inhibitor; 10 µM).
For `CS(=O)(=O)c1cc(C2(NC(=O)c3cncc4c3cnn4-c3ccc(F)cc3)CC2)ccn1`, the remaining binding was 87% (cell-free assay; competition with immobilised ligand; 1 µM).
`O=C1NC(=O)c2cc(Nc3ccc(F)cc3)c(Nc3ccc(F)cc3)cc21` gave a remaining signal of 88.5% (cell-free assay; 0.5 µM).
The remaining binding of `Cc1nc(N2CC[C@@H](O)C2)ncc1-c1cc(C(F)(F)F)cc2[nH]ncc12` is reported as 100% (binding; competition with immobilised ligand; 1 µM).
The inhibition of `CC/C(=N\NC(=O)NCc1cccc(O)c1)c1ccc(O)c(C)c1O` is reported as -0.6% (enzyme activity; inhibitor; 0.1 µM).
For `Nc1ncnc2occ(-c3ccc(NC(=O)Nc4cc(C(F)(F)F)ccc4F)cc3)c12`, the remaining signal was 0.85% (cell-free assay; inhibitor; 20 µM).
The remaining binding of `COCCOc1nc(-c2ccc(Cl)nc2)nc2c1CN(C(=O)c1ncn3ccccc13)CC2` is reported as 100% (cell-free assay; competition with immobilised ligand; 0.1 µM).
`CN1CC(Oc2cnc(C#N)cc2-c2ccn3nc(NC(=O)C4CC4)cc3c2)C1` has an inhibition of 38% (enzyme activity; inhibitor; 1 µM).
The inhibition of `CCCCNc1ncc2c(-c3ccc(F)cc3)nn(C[C@H]3CC[C@H](N)CC3)c2n1` is reported as 51.5% (target engagement in cells; inhibitor; chemoproteomics; 20 mM).
For `CN(C)CC#Cc1ccc(OCCCc2sc(N3CCc4cccc(C(=O)Nc5nc6ccccc6s5)c4C3)nc2C(=O)O)c(F)c1`, the remaining binding was 100% (cell-free assay; competition with immobilised ligand; 1 µM).
`Cc1ccc(Nc2nccc(N(C)c3ccc4c(C)n(C)nc4c3)n2)cc1S(N)(=O)=O` gave an inhibition of 25% (enzyme activity; inhibitor; 10 µM).
With `COc1ccc2c(c1)O[C@H](c1ccc(OC)c(OC)c1)C[C@@H]2NC(=O)C1(c2ccc3c(c2)OC(F)(F)O3)CC1` the remaining binding was 93% (cell-free assay; competition with immobilised ligand; 1 µM).
With `CN(C)C1CCN(CC#Cc2nn(C3CCCC3)c3nc(NCc4ccccc4)ncc23)C1` (stereo not drawn) the inhibition was 37% (enzyme activity; inhibitor; FRET; 10 µM).
